Consider nine compounds from ChEMBL document CHEMBL4145696 (J Med Chem, 2018).

Activity calls are given as the source filed them. No cut-off for these calls is given here.

The nature of data set [1]: Intrinsic clearance in mouse liver microsomes in presence of NADPH regeneration system. (Liver microsomes are vesicles of endoplasmic reticulum, rich in cytochrome P450 enzymes.)
Data set [2] can be described thus: Half life in mouse liver microsomes in presence of NADPH regeneration system.
The nature of data set [3]: Half life in human liver microsomes in presence of NADPH regeneration system.
The nature of data set [4]: Half life in rat liver microsomes in presence of NADPH regeneration system.
The test system of data set [5] is M14. Description: Cytotoxicity in human M14 cells assessed as reduction in cell viability incubated for 72 hrs by MTS assay. The format is functional, cell-based. The following applies: M14, 72 h.
Data set [6] is described as follows: Intrinsic clearance in rat liver microsomes in presence of NADPH regeneration system.
A short description of data set [7]: Intrinsic clearance in human liver microsomes in presence of NADPH regeneration system.
Data set [8] relates to RPMI-7951. The data set is described as follows: Cytotoxicity in human RPMI7951 cells assessed as reduction in cell viability incubated for 72 hrs by MTS assay. The following applies: RPMI-7951, 72 h. The class given is functional, cell-based. (In general: Tetrazolium dyes change colour on reduction, which living cells bring about.)
Data set [9] has as its system A-375. The data set is described as follows: Cytotoxicity in human A375 cells assessed as reduction in cell viability incubated for 72 hrs by MTS assay. The following applies: A-375, 72 h. The format is functional, cell-based.
Data set [10] deals with A-375. The data set is described as follows: Antitumor activity against human A375 cells xenografted in mouse assessed as inhibition of tumor growth at 15 mg/kg, ip dosed every other day for 2 weeks relative to untreated control. The class given is functional. The following applies: A-375, ip, 336 h, read-out: TGI. Put shortly:
(§1)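 Nude mice (6–8 weeks) implanted s.c. in dorsal flank with 2.5×10^6 log-phase A375 cells in serum-free, phenol red-free medium mixed with Matrigel. At ~100 mm³ tumours, randomized (n = 8); i.p. 100 μL every other day for 2 weeks in PEG300:PBS 1:1, vehicle control.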

Data set [11] concerns A-375. Description: Antitumor activity against human A375 cells xenografted in mouse assessed as reduction in tumor weight at 15 mg/kg, ip dosed every other day for 2 weeks. The class given is functional. Also on record: scale not given: the % may be the effect or the level left. Put shortly:
as §1
(In general: In xenograft studies the graft and the host belong to different species.)

The species entered for data set [12] is Homo sapiens. The data set is described as follows: Cytotoxicity in human DU145-TxR cells assessed as reduction in cell viability up to 1 uM incubated for 72 hrs by MTS assay. The class given is functional, cell-based. Put shortly:
(§2)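 Prostate lines (parental PC-3 and DU-145, with paclitaxel- or docetaxel-resistant TxR sublines) grown in RPMI 1640 with 10% FBS and antibiotic/antimycotic at 37 °C, 5% CO2. Seeded at 1,800–3,500 cells/well overnight, then dosed at 10 concentrations, 0.03 nM–1 μM, plus DMSO vehicle, for 72 h, quadruplicate. MTS read at 490 nm; IC50 by nonlinear regression.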

Data set [13] deals with DU-145. Description: Cytotoxicity in human DU145 cells assessed as reduction in cell viability incubated for 72 hrs by MTS assay. The class given is functional, cell-based. The following applies: DU-145, 72 h. The procedure, abridged:
as §2

In data set [14] the test system is A-375. The data set is described as follows: Antitumor activity against human A375 cells xenografted in mouse assessed as reduction in tumor volume at 15 mg/kg, ip dosed every other day for 2 weeks. The format is functional, organism-based. Put shortly:
as §1

The species named for data set [15] is Bos taurus. The data set is described as follows: Inhibition of bovine brain tubulin polymerization at 10 uM measured every 1 min for 20 mins by spectrophotometry.
Data set [16] concerns Mus musculus. Description: Toxicity in human A375 cells xenografted mouse assessed as effect on body weight at 15 mg/kg, ip dosed every other day for 2 weeks relative to untreated control. The format is organism-based. The following applies: in vivo, 336 h.
Data set [17] is described as follows: Cytotoxicity in human PC3-TxR cells assessed as reduction in cell viability incubated for 72 hrs by MTS assay. The class given is functional, cell-based.
Data set [18] in a line: Resistance index, ratio of IC50 for cytotoxicity in human DU145-TxR cells to IC50 for cytotoxicity in human DU145 cells. The class given is functional. Put shortly:
(§3)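 Prostate lines cultured in RPMI 1640 with 10% FBS at 37 °C and 5% CO2: parental PC-3 with paclitaxel-resistant PC-3/TxR, and parental DU-145 with docetaxel-resistant DU-145/TxR. Cells seeded at 1,800–3,500/well and left overnight, then exposed 72 h to 10 concentrations (0.03 nM–1 μM) or DMSO vehicle, in quadruplicate. MTS read at 490 nm; IC50s by nonlinear regression; index = resistant IC50/parental IC50.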

Data set [19] in a line: Cytotoxicity in human DU145-TxR cells assessed as reduction in cell viability incubated for 72 hrs by MTS assay. The format is functional, cell-based. Put shortly: as §2
The subject of data set [20] is A-375. Description: Antitumor activity against human A375 cells xenografted in mouse assessed as reduction in tumor weight at 30 mg/kg, ip dosed every other day for 2 weeks. The format is functional, organism-based. The procedure, abridged: as §1
A short description of data set [21]: Resistance index, ratio of IC50 for cytotoxicity in human PC3-TxR cells to IC50 for cytotoxicity in human PC3 cells. The format is functional. The procedure, abridged:
as §3

The subject of data set [22] is A-375. Description: Antitumor activity against human A375 cells xenografted in mouse assessed as reduction in tumor volume at 30 mg/kg, ip dosed every other day for 2 weeks. The format is functional, organism-based. The procedure, abridged: as §1
Data set [23] has as its system Mus musculus. The data set is described as follows: Toxicity in human A375 cells xenografted mouse assessed as effect on body weight at 30 mg/kg, ip dosed every other day for 2 weeks relative to untreated control. The class given is organism-based. To be noted: in vivo, 336 h.
The test system of data set [24] is PC-3. The data set is described as follows: Cytotoxicity in human PC3 cells assessed as reduction in cell viability incubated for 72 hrs by MTS assay. The class given is functional, cell-based. To be noted: PC-3, 72 h.
Data set [25] concerns A-375. Description: Antitumor activity against human A375 cells xenografted in mouse assessed as inhibition of tumor growth at 30 mg/kg, ip dosed every other day for 2 weeks relative to untreated control. The format is functional. The following applies: A-375, ip, 336 h, read-out: TGI. The procedure, abridged: as §1

On to `COc1cc(C(=O)c2c[nH]c(-c3c[nH]c4ccccc34)n2)cc2c1OCCO2`, for which the CLint scaled (as a rule, the rate of metabolic loss divided by the concentration) in [1] (liver microsomes) was 28.2 mL/min/kg; in [6] (liver microsomes), 51.9 mL/min/kg; in data set [7] (liver microsomes), 9.76 mL/min/kg. Besides, the t1/2 was determined as 2.03 h in data set [2], 2.13 h in data set [3] and 0.9 h in [4]. Moreover, the IC50 (usually the concentration at which inhibition is half-maximal) in [5] was found to be 0.0113 µM; in data set [8] it was 0.0292 µM; in [9], 0.021 µM.

For `COc1cc(C(=O)c2c[nH]c(-c3cccc4[nH]ccc34)n2)cc2c1OC=CO2`, the IC50 in [5] came to 0.0138 µM; in data set [8] it was 0.0348 µM; in [9], 0.0171 µM.

Regarding `COc1cc(C(=O)c2c[nH]c(-c3c[nH]c4ccccc34)n2)cc2c1OCCCO2`, the IC50 in [5] came to 0.0382 µM; in data set [8], 0.0477 µM; in data set [9], 0.0322 µM.

Take `CC(=O)O[C@H]1C(=O)[C@@]2(C)[C@H]([C@H](OC(=O)c3ccccc3)[C@]3(O)C[C@H](OC(=O)[C@H](O)[C@@H](NC(=O)c4ccccc4)c4ccccc4)C(C)=C1C3(C)C)[C@]1(OC(C)=O)CO[C@@H]1C[C@@H]2O` [PACLITAXEL]: the inhibition in vivo at 15 mg/kg in data set [10] stood at 70.7%. In addition, the Activity in [11] worked out at 62.3%. For the same compound, the result in data set [12] was inactive. Further, the IC50 in data set [13] is 0.0015 µM. In addition, in data set [14], the result was Active.

With `O=C(c1ccc2c(c1)OCO2)c1c[nH]c(-c2c[nH]c3ccccc23)n1`, the CLint scaled in data set [1] (liver microsomes) stood at 25.1 mL/min/kg; in [6] (liver microsomes), 18.3 mL/min/kg; in data set [7] (liver microsomes), 5.5 mL/min/kg. In addition, the t1/2 in data set [2] was 2.28 h; in data set [3], 3.77 h; in data set [4], 2.55 h. Also, the IC50 in data set [5] was 0.155 µM; in data set [8], 0.236 µM; in data set [9] it was 0.191 µM.

For `COc1cc(C(=O)c2c[nH]c(-c3c[nH]c4ccccc34)n2)cc2c1OC=CO2`, the inhibition entry in data set [15] is “Active”. Also, the results for the CLint scaled in data set [1] (liver microsomes), in data set [6] (liver microsomes) and in data set [7] (liver microsomes) were 40.3 mL/min/kg, 13.1 mL/min/kg and 7.7 mL/min/kg, respectively. Further, the inhibition in vivo at 15 mg/kg in [10] was found to be 54.8%. Further, the Activity entry in data set [16] and in data set [23] was “Non-Toxic” in each case. The t1/2 in [2] was determined as 1.42 h; in data set [3], 2.69 h; in data set [4], 3.57 h. Moreover, the IC50 in [17] is 0.0076 µM; in data set [19] it was 0.0815 µM; in data set [5] it was 0.0012 µM; in [13] it was 0.0422 µM; in data set [24], 0.0152 µM; in [8], 0.0033 µM. In addition, the IC50 in [9] came to 0.0011 µM. Moreover, the “Ratio IC50” value in data set [18] stood at 1.9; in [21], 0.5. The result in data set [20], in [22] and in data set [14] was Active. Further, the inhibition in vivo at 30 mg/kg in [25] is 73.9%.

For `COc1cc(C(=O)c2c[nH]c(-c3c[nH]c4ccccc34)n2)cc2c1OCO2`, the CLint scaled in data set [1] (microsomes) came to 69.6 mL/min/kg; in data set [6] (microsomes), 253 mL/min/kg; in data set [7] (microsomes) it was 16.3 mL/min/kg. The t1/2 in [2] was 0.82 h; in data set [3] it was 1.28 h; in [4], 0.18 h. The IC50 in data set [5] was 0.0056 µM; in data set [9], 0.0035 µM.

Regarding `O=C(c1ccc2c(c1)OCCO2)c1c[nH]c(-c2c[nH]c3ccccc23)n1`, the figures for the CLint scaled in data set [1] (liver microsomes), in data set [6] (liver microsomes) and in [7] (liver microsomes) were 154 mL/min/kg, 54.9 mL/min/kg and 5.95 mL/min/kg, respectively. The t1/2 in data set [2] was 0.37 h; in data set [3], 3.5 h; in data set [4] it was 0.85 h. Besides, the values for the IC50 in [5], in data set [8] and in [9] were 0.119 µM, 0.214 µM and 0.159 µM, respectively.

For the compound `COc1cc(C(=O)c2c[nH]c(-c3c[nH]c4cccc(C)c34)n2)cc2c1OC=CO2`, the IC50 in data set [5] was 0.0061 µM; in data set [8], 0.0088 µM.
